A selection: hits, their analogues and other compounds. The true share with any hit is near 3.1%.
CHO parental Ca: signal in parental CHO cells, OX1R antagonist counter-screen | parental CHO-K1, ATP-induced calcium, Fluo-8 fluorescence | inhibition, % at 5.6 µM | actives 0.63% (n = 330,000) | AID 463079;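 active = inhibition above that plate's mean sample inhibition plus 3 SD, cut at about 26% in these data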;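 also: 0% = ATP-challenged DMSO wells and 100% = DMSO wells without ATP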
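Material: parental CHO cells / Compound: single nominal dose of 5.6 µM per compound / Signal: Fluo-8 fluorescence / Replicates: singlicate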
GPR7 antag: human neuropeptides B/W receptor 1 antagonism | inhibition, % at 4.4 µM | GPR7-expressing cells, fluorescence antagonist assay | P48145 | actives 1.1% (n = 290,000); in the data active = inhibition above about 16%, passing the limit was not always enough;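 also: cells stimulated with the agonist NPW; 0% = agonist with vehicle and 100% = vehicle without agonist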
OX1R antag-1: OX1R (human) antagonism; actives 1.8% (n = 330,000); inhibition, % at 6.6 µM; OX1R-expressing cells, FRET antagonist read-out; O43613; in the data active = inhibition mostly above about 38%, no sharp cut-off; inactive = mostly below about 40%;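 also: 0% = agonist challenge alone and 100% = reference antagonist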
Target sequence (O43613 whole entry, looked up): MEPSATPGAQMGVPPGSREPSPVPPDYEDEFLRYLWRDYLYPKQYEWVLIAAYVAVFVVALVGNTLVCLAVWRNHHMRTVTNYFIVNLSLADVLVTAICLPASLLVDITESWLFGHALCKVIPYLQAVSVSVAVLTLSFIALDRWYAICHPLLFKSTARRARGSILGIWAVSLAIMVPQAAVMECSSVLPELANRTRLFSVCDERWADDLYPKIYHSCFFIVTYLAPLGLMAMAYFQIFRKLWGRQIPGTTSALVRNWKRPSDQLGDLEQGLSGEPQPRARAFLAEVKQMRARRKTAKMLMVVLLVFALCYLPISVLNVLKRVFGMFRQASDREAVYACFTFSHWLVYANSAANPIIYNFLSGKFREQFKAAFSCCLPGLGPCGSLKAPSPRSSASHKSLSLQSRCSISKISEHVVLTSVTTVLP
OX1R antag-2: blocks the human orexin 1 receptor; O43613; CHO/OX1R cells, Fluo-8 calcium fluorescence, orexin A; inhibition, % at 5 µM; actives 0.43% (n = 330,000); AID 434989;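 active = inhibition above its plate's threshold, mean inhibition of all tested compounds on the plate plus 3 SD, cut at about 37% in these data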;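 also: 0% = orexin A challenge wells and 100% = SB-334867-A antagonist wells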
GalR3 antag: human GalR3 antagonism. AID 651719. inhibition, % at 3 µM. HEK293 GalR3-CNG cAMP membrane potential fluorescence; galR3 body fused to GalR1 C-terminus. O60755. actives 0.44% (n = 360,000);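 active = inhibition above the screen-wide average plus 3 SD, cut at about 13% in these data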;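 also: forskolin and galanin both at EC90 stimulate the cells; cAMP rise reported by CNG channel membrane potential dye signal; 0% = forskolin plus galanin with DMSO and 100% = forskolin alone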
GalR3 conf: GalR3 (human) antagonism, confirmation | shares compounds with GalR3 antag | HEK293 GalR3 CNG cAMP biosensor, membrane potential fluorescence; galR3 fused to GalR1 carboxy tail; challenged with forskolin and galanin at EC90 | inhibition, % at 3 µM | actives 59% (n = 1,600) | AID 652245;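 active = inhibition above the primary screen's cutoff, the mean inhibition of all screened compounds plus 3 SD, cut at about 13% in these data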;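 also: 0% = forskolin plus galanin and 100% = forskolin alone with DMSO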
HEK-CNG parental: counter-screen for GalR3 antagonists: nonspecific agonists in parental HEK-CNG cells; shares compounds with GalR3 antag; HEK293-CNG parental cells, cAMP membrane potential fluorescence; normalised: DMSO wells 0%, forskolin wells 100%; activation, % at 3 µM; actives 10% (n = 1,600); AID 652268; in the data active = activation above about 1.3%
* = called active by the depositor.

`Cc1ccccc1S(=O)(=O)/N=C(/c1ccccc1)N1CCOCC1` gave CHO parental Ca -7, GPR7 antag -3, OX1R antag-1 6, OX1R antag-2 1, GalR3 antag 14*, GalR3 conf 7 and HEK-CNG parental 0.
CCn1cc(CN(C)S(=O)(=O)c2ccc3ccccc3c2)c(C)n1 was read as CHO parental Ca -5, GPR7 antag 6, OX1R antag-1 35, OX1R antag-2 3, GalR3 antag 71*, GalR3 conf 103* and HEK-CNG parental 0.
`CCc1noc(C)c1C(=O)Nc1nc(-c2ccccc2)c(C(C)=O)s1` gave CHO parental Ca -16, OX1R antag-1 19, OX1R antag-2 -5 and GalR3 antag -3.
`COc1cc(-c2ccc(=O)[nH]n2)ccc1OC(F)F` gave CHO parental Ca -6, GPR7 antag -15, OX1R antag-1 27, OX1R antag-2 4, GalR3 antag 16*, GalR3 conf 34* and HEK-CNG parental 0.
Screening Cc1cc(C(=O)OCC(=O)NNC(=O)c2cccs2)ccc1[N+](=O)[O-] returned CHO parental Ca -5, OX1R antag-1 26, OX1R antag-2 1 and GalR3 antag -7.
Screening Cc1nc(S(=O)(=O)Cc2ccccc2Cl)nc2c1CCC2 returned CHO parental Ca -11, GPR7 antag -12, OX1R antag-1 25, OX1R antag-2 -25, GalR3 antag 27*, GalR3 conf 3 and HEK-CNG parental 0.
`CSCCC(NC(=O)c1ccco1)C(=O)N(C)CC(=O)Nc1ccccc1Br` (stereo unspecified) gave GalR3 antag -2.
c1ccc(-c2onc(-c3ccco3)c2-c2ccc3[nH]ccc3c2)cc1 was read as CHO parental Ca -9, GPR7 antag -4, OX1R antag-1 31, OX1R antag-2 -22 and GalR3 antag -6.
C[C@@H]1ON(C)[C@H]2C[C@H]3c4[nH]c5c(-c6ccc(F)cc6)cccc5c4CCN3C(=O)[C@@H]12 was read as GalR3 antag -7.
Screening CC(C)[C@H]1COCCS(=O)(=O)N1Cc1ccccc1 returned CHO parental Ca 4, OX1R antag-1 2, OX1R antag-2 -2 and GalR3 antag -3.
For N#C/C(=C/c1ccc(N2CCOCC2)o1)C(=O)NC1CCCCC1 the results were CHO parental Ca -1, GPR7 antag 1, OX1R antag-1 12, OX1R antag-2 -13 and GalR3 antag -6.
O=C(CNC(=O)c1ccc(F)cc1)Nc1ccccc1C(F)(F)F was read as CHO parental Ca -8, GPR7 antag 12, OX1R antag-1 3, OX1R antag-2 -11, GalR3 antag 14*, GalR3 conf -3 and HEK-CNG parental 0.
Cc1ccc2c(c1)c1c3n2CCN(C(=O)C2CC2)C3CCC1 (stereo unspecified) was read as CHO parental Ca -25, GPR7 antag -12, OX1R antag-1 12, OX1R antag-2 -28 and GalR3 antag 2.
Cc1cc(C)nc(/N=C(\N)Nc2ccc(S(N)(=O)=O)cc2)n1 was read as CHO parental Ca -9, GPR7 antag -6, OX1R antag-1 2, OX1R antag-2 4 and GalR3 antag -7.
For Cc1nnsc1C(=O)NC1CCCc2c1cnn2-c1ccc(F)cc1F (stereo unspecified) the results were CHO parental Ca 21, GPR7 antag 5, OX1R antag-1 25, OX1R antag-2 -1, GalR3 antag 105*, GalR3 conf 103* and HEK-CNG parental 0.
For O=c1[nH]c2cc(Cl)c([N+](=O)[O-])nc2[nH]1 the results were CHO parental Ca -7, GPR7 antag -6, OX1R antag-1 28, OX1R antag-2 -14, GalR3 antag 24*, GalR3 conf 24* and HEK-CNG parental 0.
For COc1ccc(N2CCN(Cc3nc4c(c(=O)[nH]c(=O)n4C)n3CC(C)=O)CC2)cc1 the results were CHO parental Ca -10, GPR7 antag -10, OX1R antag-1 14, OX1R antag-2 -11, GalR3 antag 13*, GalR3 conf 1 and HEK-CNG parental 0.
`COc1ccccc1CCC(=O)N1CCN(S(=O)(=O)c2cc(C(F)(F)F)ccc2Cl)CC1` gave CHO parental Ca -17, OX1R antag-1 7, OX1R antag-2 -17 and GalR3 antag -3.
`CC(O)CC(=O)OC[C@]12CC[C@H]3[C@@](C)(CC[C@H]4C(C)(C)CCC[C@]34C)[C@@H]1CC(C1=CC(=O)OC1O)O2` (stereo partly specified) gave GalR3 antag 23*, GalR3 conf 22* and HEK-CNG parental 1.
Cc1cc(N2CCNC[C@H]2C)ccc1N1CCN(Cc2ccccc2)[C@@H](C)C1 was read as GalR3 antag -7.
`CC1(C)CC2CC(C)(CN2S(=O)(=O)c2ccc(C(=O)Nc3cc(S(=O)(=O)N4CCOCC4)ccc3Cl)cc2)C1` (stereo unspecified) gave CHO parental Ca -2, GPR7 antag 0, OX1R antag-1 16, OX1R antag-2 10 and GalR3 antag -4.
CCCCNC(=O)C[C@H]1C[C@@]2(C(=O)OC)C(=C[C@H](COCc3ccccc3)O[C@@H]2C)N(Cc2ccc3c(c2)OCO3)C1=O was read as GalR3 antag -3.
CCOc1ccc(N(C(C)C(=O)N2CCCC2)S(C)(=O)=O)cc1 (stereo unspecified) was read as CHO parental Ca -9, GPR7 antag -15, OX1R antag-1 10, OX1R antag-2 -1 and GalR3 antag -11.
For CCCCNC(=O)C1CCCN(S(=O)(=O)CC)C1 (stereo unspecified) the results were CHO parental Ca -1, GPR7 antag 1, OX1R antag-1 9, OX1R antag-2 -8, GalR3 antag 14*, GalR3 conf 0 and HEK-CNG parental 0.
CCN(CC)S(=O)(=O)c1cc(NC(=O)CNc2cccc(S(=O)(=O)N3CCOCC3)c2)ccc1C was read as CHO parental Ca 8, OX1R antag-1 31, OX1R antag-2 -7, GalR3 antag 93*, GalR3 conf 116* and HEK-CNG parental -1.
COc1ccc(C2=NS(=O)(=O)N(C)C(C(=O)N3CCOCC3)=C2)cc1OC was read as CHO parental Ca -5, GPR7 antag -9, OX1R antag-1 13 and OX1R antag-2 -3.
